In ChEMBL document CHEMBL1138784, “Rational design, synthesis, and biological evaluation of bis(pyrimido[5,6,1-de]acridines) and bis(pyrazolo[3,4,5-kl]acridine-5-carboxamides) as new anticancer agents” (J Med Chem, 2004):

Key:
[1] = system: LoVo; test: Ratio of IC50 against sensitive LoVo cell line and that of doxorubicin resistance LoVo cell line was determined after 1 hr exposure; format: functional, Homo sapiens
[2] = Cytotoxicity is determined as the concentration required to inhibit the growth of human colon adenocarcinoma (HT-29) cell line
[3] = system: PC-3; test: Cytotoxicity against human PC3 cancer cell line was determined after 1 hr; format: functional, cell-based; details: PC-3, 1 h
Outline: (§1)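 MTT colorimetric assay. Cells seeded by growth characteristics and preincubated 24 h, then exposed to drug for 1 h or 144 h at 37 °C, 5% CO2. H460M, MKN45 and PC-3 were grown in RPMI 1640 with 10% FCS. HCT116 was grown in D-MEM with 10% FBS and 2 mM glutamine.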

[4] = system: LoVo; test: Cytotoxicity against doxorubicin resistant LoVo cell line was determined against 144 hrs; format: functional, cell-based; details: Homo sapiens
Outline: (§2)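 MTT assay on doxorubicin-sensitive LoVo and resistant LoVo/Dx cells, 24 h preincubation, then 1 h or 144 h drug exposure at 37 °C, 5% CO2. IC50 in nM. Resistance index is IC50 on LoVo/Dx divided by IC50 on LoVo.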

[5] = system: LoVo; test: Cytotoxicity against human LoVo cancer cell line was determined after 1 hr; format: functional, cell-based; outline: as §2
[6] = system: Nucleic Acid; test: Binding site preference is determined as the ratio of Poly (dA-dT)2 to Poly (dG-dC)2; format: nucleic-acid assay
Outline: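 Ethidium displacement fluorometry at pH 7.0 (10 mM Na2HPO4, 10 mM NaH2PO4, 1 mM EDTA) with 1.26 μM ethidium bromide and 1 μM [poly(dA-dT)]2 or [poly(dG-dC)]2, 20 °C. Ex 546 nm, em 595 nm, drug added serially from a DMSO stock. Preference taken from the [AT]/[GC] ratio of C50 values, counted significant only below 0.7 or above 1.3.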

[7] = system: SNB-19; test: Percent growth of CNS SNB-19 cell line was determined at 10e-5 M concentration after 48 hr of exposing; format: functional, Homo sapiens
Outline: (§3)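 NCI sulforhodamine B screen. Cells seeded by growth rate, 24 h drug-free, then 48 h exposure to 10^-8, 10^-6 or 10^-5 M. Protein-stain optical density expressed as percent growth relative to untreated control (100%); negative values indicate cell kill.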

[8] = system: DU-145; test: Percent growth of prostate DU-145 cell line was determined at 10e-6 M concentration after 48 hr of exposing; format: functional, Homo sapiens
[9] = system: DU-145; test: Percent growth of prostate DU-145 cell line was determined at 10e-8 M concentration after 48 h of exposing; format: functional, Homo sapiens
[10] = Percent growth of melanoma LOX IMV1 cell line was determined at 10e-5 M concentration after 48 hr of exposing; format: functional, Homo sapiens; outline: as §3
[11] = Percent growth of melanoma LOX IMV1 cell line was determined at 10e-6 M concentration after 48 hr of exposing; format: functional, Homo sapiens; outline: as §3
[12] = Percent growth of melanoma LOX IMV1 cell line was determined at 10e-8 M concentration after 48 hr of exposing; format: functional, Homo sapiens; outline: as §3
[13] = system: LoVo; test: Cytotoxicity against doxorubicin resistant LoVo cell line was determined against 1 hour; format: functional, cell-based; details: Homo sapiens; outline: as §2
[14] = system: MKN-45; test: Cytotoxicity against human MKN45 cancer cell line was determined after 1 hr; format: functional, cell-based; details: MKN-45, 1 h; outline: as §1
[15] = system: HCT-116; test: Cytotoxicity against human HCT116 cancer cell line was determined after 1 hr; format: functional, cell-based; details: HCT-116, 1 h; outline: as §1
[16] = system: SNB-19; test: Percent growth of CNS SNB-19 cell line was determined at 10e-6 M concentration after 48 hr of exposing; format: functional, Homo sapiens; outline: as §3
[17] = system: SNB-19; test: Percent growth of CNS SNB-19 cell line was determined at 10e-8 M concentration after 48 hr of exposing; format: functional, Homo sapiens; outline: as §3
[18] = system: 786-0; test: Percent growth of renal 786-O cell line was determined at 10e-5 M concentration after 48 hr of exposing; format: functional, Homo sapiens; outline: as §3
[19] = system: 786-0; test: Percent growth of renal 786-O cell line was determined at 10e-6 M concentration after 48 h of exposing; format: functional, Homo sapiens; outline: as §3
[20] = system: 786-0; test: Percent growth of renal 786-O cell line was determined at 10e-8 M concentration after 48 h of exposing; format: functional, Homo sapiens; outline: as §3
[21] = system: MCF7; test: Percent growth of breast MCF-7 cell line was determined at 10e-6 M concentration after 48 h of exposing; format: functional, Homo sapiens
[22] = system: MCF7; test: Percent growth of breast MCF-7 cell line was determined at 10e-8 M concentration after 48 hr of exposing; format: functional, Homo sapiens
[23] = system: SW-620; test: Percent growth of colon SW-620 cell line was determined at 10e-5 M concentration after 48 hr of exposing; format: functional, Homo sapiens; outline: as §3
[24] = system: SW-620; test: Percent growth of colon SW-620 cell line was determined at 10e-6 M concentration after 48 hr of exposing; format: functional, Homo sapiens; outline: as §3
[25] = system: SW-620; test: Percent growth of colon SW-620 cell line was determined at 10e-8 M concentration after 48 hr of exposing; format: functional, Homo sapiens; outline: as §3
[26] = system: NCI-H460; test: Percent growth of lung NCI-H460 cell line was determined at 10e-5 M concentration after 48 hr of exposing; format: functional, Homo sapiens; outline: as §3
[27] = system: NCI-H460; test: Percent growth of lung NCI-H460 cell line was determined at 10e-6 M concentration after 48 hr of exposing; format: functional, Homo sapiens; outline: as §3
[28] = system: NCI-H460; test: Percent growth of lung NCI-H460 cell line was determined at 10e-8 M concentration after 48 hr of exposing; format: functional, Homo sapiens; outline: as §3
[29] = system: MOLT-4; test: Percent growth of leukemia MOLT-4 cell line was determined at 10e-5 M concentration after 48 hr of exposing; format: functional, Homo sapiens; outline: as §3
[30] = system: MOLT-4; test: Percent growth of leukemia MOLT-4 cell line was determined at 10e-6 M concentration after 48 h of exposing; format: functional, Homo sapiens; outline: as §3
[31] = system: MOLT-4; test: Percent growth of leukemia MOLT-4 cell line was determined at 10e-8 M concentration after 48 hr of exposing; format: functional, Homo sapiens; outline: as §3
[32] = system: OVCAR-4; test: Percent growth of ovarian OVCAR-4 cell line was determined at 10e-5 M concentration after 48 hr of exposing; format: functional, Homo sapiens; outline: as §3
[33] = system: OVCAR-4; test: Percent growth of ovarian OVCAR-4 cell line was determined at 10e-6 M concentration after 48 hr of exposing; format: functional, Homo sapiens; outline: as §3
[34] = system: OVCAR-4; test: Percent growth of ovarian OVCAR-4 cell line was determined at 10e-8 M concentration after 48 hr of exposing; format: functional, Homo sapiens; outline: as §3
[35] = system: DU-145; test: Percent growth of prostate DU-145 cell line was determined at 10e-5 M concentration after 48 hr of exposing; format: functional, Homo sapiens
[36] = Cytotoxicity against human PC3 cancer cell line was determined after 144 hr; format: cell-based; details: Cancer cell lines; outline: as §1
[37] = Cytotoxicity against human LoVo cancer cell line was determined after 144 hr; format: cell-based; outline: as §2
[38] = Cytotoxicity against human HCT116 cancer cell line was determined after 144 hr; format: cell-based; details: HCT-116, 144 h; outline: as §1
[39] = system: MCF7; test: Percent growth of breast MCF-7 cell line was determined at 10e-5 M concentration after 48 hr of exposing; format: functional, Homo sapiens

For `CN(C)CCn1c(=O)c2ccc(NCCCN(C)CCCNc3ccc4c(=O)n(CCN(C)C)c(=O)n5c6ccccc6c(=O)c3c45)c3c(=O)c4ccccc4n(c1=O)c23`, the Resistance index [1] was 2.1, the IC50 [2] was less than 0.1 nM and the IC50 [3] was 4.1 nM. The IC50 [4] was 3.1 nM, the IC50 [5] was 5.2 nM and the Binding site preference [6] was 25. The Growth [7] was -53%, the Growth [8] was -13% and the Growth [9] was 37%. For the same compound, the Growth [10] was -82%, the Growth [11] was -43% and the Growth [12] was 25%. For the same compound, the IC50 [13] was 11 nM, the IC50 [14] was 0.01 nM and the IC50 [15] was 0.72 nM. It also gave a Growth [16] of 7%, a Growth [17] of 32% and a Growth [18] of -100%. It also gave a Growth [19] of 4%, a Growth [20] of 34% and a Growth [21] of 0%. It also gave a Growth [22] of 31%, a Growth [23] of -89% and a Growth [24] of -25%. The Growth [25] was 26%, the Growth [26] was -95% and the Growth [27] was -22%. For the same compound, the Growth [28] was 13%, the Growth [29] was -71% and the Growth [30] was -26%. The Growth [31] was 9%, the Growth [32] was -77% and the Growth [33] was -53%. The Growth [34] was 15%, the Growth [35] was -98% and the IC50 [36] was 1.6 nM. The IC50 [37] was 0.31 nM, the IC50 [38] was 0.1 nM and the Growth [39] was -96%.
Work on `COc1cccc2c1C(=O)c1c(O)c3c(c(O)c1C2=O)C[C@@](O)(C(=O)CO)C[C@@H]3O[C@H]1C[C@H](N)[C@H](O)[C@H](C)O1` [DOXORUBICIN] yielded a Resistance index [1] of 11, an IC50 [4] of 2300 nM and an IC50 [5] of 810 nM. The IC50 [13] was 9100 nM.
